In ChEMBL document CHEMBL5226322, “Harnessing the Role of HDAC6 in Idiopathic Pulmonary Fibrosis: Design, Synthesis, Structural Analysis, and Biological Evaluation of Potent Inhibitors” (J Med Chem, 2021) one finds solubility, Activity and Time data, which are given here for two compounds.

Data set [1] in a line: Solubility of the compound at pH 7.4 PBS buffer incubated for 24 hrs by HPLC-UV analysis. It counts as physicochemical. The note with it: pH 7.4, 24 h. In short, it runs like this: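 Compound from 10 mM DMSO stock diluted to 250 μM (2.5% DMSO), either in 50 mM acetic acid (pH 3.0) or in 50 mM aqueous PBS (pH 7.4). Shaken 24 h at 25 °C, PTFE-filtered and diluted 1:2. Quantified by RP-18 HPLC-UV at 254 nm against a 250 μM standard in MeCN/water. Run in triplicate and averaged.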

Data set [2] deals with Heart. The data set can be described thus: Cardiotoxicity in Langendorff-perfused Sprague-Dawley rat heart assessed as effect on HR at 0.1 uM by ECG analysis (reference value: 235.7 +/-8.3 bpm). The data set is classed as toxicity, tissue-based.
Data set [3] has as its system Heart. The data set can be described thus: Cardiotoxicity in Langendorff-perfused Sprague-Dawley rat heart assessed as effect on HR at 0.01 uM by ECG analysis (reference value: 235.7 +/-8.3 bpm). It counts as toxicity, tissue-based.
The species entered for data set [4] is Homo sapiens. The data set can be described thus: Antifibrotic activity in TGF-beta1-induced human Lung parenchyma assessed as inhibition of alpha-SMA mRNA expression at 4.1 uM incubated upto 7 days by qRT-PCR analysis. It counts as functional. The note with it: time <= 7.0 day. In short, it runs like this: (§1)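 Human lung parenchyma pieces (2 mm³) cultured in DMEM with TGF-β1 (10 ng/mL) plus compound at 0.41 or 4.1 μM or vehicle (0.1% DMSO). Tissue collected on day 7, homogenized, total RNA purified, then qRT-PCR for HDAC6, collagen I, collagen III, αSMA and fibronectin. Relative expression by the 2^-Ct method; n=3, paired t test.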

Data set [5] can be described thus: Toxicity in zebra fish embryo assessed as mild cardiac edema at 100 uM […]. Also noted: species or system Danio rerio. The note with it: zebrafish. The method in brief: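 Wildtype Tübingen zebrafish larvae reared at 28.5 °C (14 h light/10 h dark) in embryo medium with methylene blue. From 3 days old, exposed for 2 days to 1, 10, 25, 50 or 100 µM in embryo medium, or 0.1% DMSO vehicle. 4 larvae per well in 400 µL, 8 larvae per group. Larvae scored for swim bladder inflation and cardiac edema.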

The subject of data set [6] is Heart. The data set can be described thus: Cardiotoxicity in Langendorff-perfused Sprague-Dawley rat heart assessed as effect on QTc interval time at 10 uM by ECG analysis (reference value: 150.5 +/-5.5 milliseconds). The data set is classed as toxicity, tissue-based.
In data set [7] the test system is Heart. The data set can be described thus: Cardiotoxicity in Langendorff-perfused Sprague-Dawley rat heart assessed as effect on RR time at 0.1 uM by ECG analysis (reference value: 257.2 +/-8.1 milliseconds). It counts as toxicity, tissue-based.
In data set [8] the test system is Heart. The data set can be described thus: Cardiotoxicity in Langendorff-perfused Sprague-Dawley rat heart assessed as effect on RR time at 0.01 uM by ECG analysis (reference value: 257.2 +/-8.1 milliseconds). The data set is classed as toxicity, tissue-based.
Data set [9] has as its system Heart. The data set can be described thus: Cardiotoxicity in Langendorff-perfused Sprague-Dawley rat heart assessed as effect on PQ interval time at 0.01 uM by ECG analysis (reference value: 43.6 +/-2.5 milliseconds). It counts as toxicity, tissue-based.
Data set [10] concerns NIH3T3. The data set can be described thus: Cytotoxicity in mouse NIH3T3 cells assessed as reduction in cell viability at 50 uM incubated for 24 hrs by neutral red uptake method based UV/visible spectrophotometer analysis. The data set is classed as toxicity. The note with it: nih3t3, 24 h. The method in brief: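 NIH3T3 mouse fibroblasts grown in DMEM with 10% FCS, L-glutamine/pen-strep and non-essential amino acids (37 °C, 5% CO2). Exposed 24 h to compound diluted from a DMSO stock into medium. Viability measured by Neutral Red uptake: 3 h in NR medium, then acetic acid/ethanol desorb, absorbance at 540 nm. Student's t-test, p<0.05.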

Data set [11] relates to Heart. The data set can be described thus: Cardiotoxicity in Langendorff-perfused Sprague-Dawley rat heart assessed as effect on QT interval time at 0.1 uM by ECG analysis (reference value: 76.2 +/-2.9 milliseconds). The data set is classed as toxicity, tissue-based.
Data set [12] relates to Heart. The data set can be described thus: Cardiotoxicity in Langendorff-perfused Sprague-Dawley rat heart assessed as effect on PQ interval time at 1 uM by ECG analysis (reference value: 43.6 +/-2.5 milliseconds). It counts as toxicity, tissue-based.
Data set [13] has as its system Heart. The data set can be described thus: Cardiotoxicity in Langendorff-perfused Sprague-Dawley rat heart assessed as effect on QTc interval time at 1 uM by ECG analysis (reference value: 150.5 +/-5.5 milliseconds). The data set is classed as toxicity, tissue-based.
Data set [14] deals with Heart. The data set can be described thus: Cardiotoxicity in Langendorff-perfused Sprague-Dawley rat heart assessed as effect on QTc interval time at 0.01 uM by ECG analysis (reference value: 150.5 +/-5.5 milliseconds). The data set is classed as toxicity, tissue-based.
The test system of data set [15] is NIH3T3. The data set can be described thus: Cytotoxicity in mouse NIH3T3 cells assessed as reduction in cell viability at 75 uM incubated for 24 hrs by neutral red uptake method based UV/visible spectrophotometer analysis. It counts as toxicity. The note with it: nih3t3, 24 h. In short, it runs like this:
(§2)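 NIH3T3 fibroblasts grown in DMEM with 10% FCS, L-glutamine/pen-strep and non-essential amino acids at 37 °C, 5% CO2. Monolayers exposed 24 h to compound diluted from a DMSO stock into medium. Neutral Red medium then added for 3 h at 37 °C. Dye extracted with acetic acid/ethanol desorb solution and absorbance read at 540 nm. Student's t-test, p<0.05.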

Data set [16] deals with Heart. The data set can be described thus: Cardiotoxicity in Langendorff-perfused Sprague-Dawley rat heart assessed as effect on RR time at 10 uM by ECG analysis (reference value: 257.2 +/-8.1 milliseconds). It counts as toxicity, tissue-based.
Data set [17] can be described thus: Mutagenecity in Salmonella typhimurium TA100 in presence of S9 fraction at 1 to 75 uM incubated for 90 mins by Ames test. It counts as toxicity, subcellular. The note with it: salmonella enterica subsp. enterica serovar typhimurium, s9, 1.5 h, dose 1-75 µM.
The species named for data set [18] is Homo sapiens. The data set can be described thus: Antifibrotic activity in TGF-beta1-induced human Lung parenchyma assessed as inhibition of collagen 1 mRNA expression at 4.1 uM incubated upto 7 days by qRT-PCR analysis. The data set is classed as functional. The note with it: time <= 7.0 day. In short, it runs like this: as §1
(In qPCR the cycle at which signal appears reflects the starting amount.)

The test system of data set [19] is Heart. The data set can be described thus: Cardiotoxicity in Langendorff-perfused Sprague-Dawley rat heart assessed as effect on QRS interval time at 0.1 uM by ECG analysis (reference value: 15.2 +/-0.2 milliseconds). It counts as toxicity, tissue-based.
For data set [20], the species on record is Homo sapiens. The data set can be described thus: Antifibrotic activity in TGF-beta1-induced human Lung parenchyma assessed as inhibition of fibronectin mRNA expression at 4.1 uM incubated upto 7 days by qRT-PCR analysis. It counts as functional. The note with it: time <= 7.0 day. In short, it runs like this: as §1
The subject of data set [21] is Heart. The data set can be described thus: Cardiotoxicity in Langendorff-perfused Sprague-Dawley rat heart assessed as effect on QTc interval time at 0.1 uM by ECG analysis (reference value: 150.5 +/-5.5 milliseconds). It counts as toxicity, tissue-based.
For data set [22], the system named is Heart. The data set can be described thus: Cardiotoxicity in Langendorff-perfused Sprague-Dawley rat heart assessed as effect on RR time at 1 uM by ECG analysis (reference value: 257.2 +/-8.1 milliseconds). The data set is classed as toxicity, tissue-based.
The test system of data set [23] is Heart. The data set can be described thus: Cardiotoxicity in Langendorff-perfused Sprague-Dawley rat heart assessed as effect on QT interval time at 1 uM by ECG analysis (reference value: 76.2 +/-2.9 milliseconds). The data set is classed as toxicity, tissue-based.
Data set [24] has as its system Heart. The data set can be described thus: Cardiotoxicity in Langendorff-perfused Sprague-Dawley rat heart assessed as effect on QRS interval time at 1 uM by ECG analysis (reference value: 15.2 +/-0.2 milliseconds). It counts as toxicity, tissue-based.
Data set [25] relates to NIH3T3. The data set can be described thus: Cytotoxicity in mouse NIH3T3 cells assessed as reduction in cell viability at 5 uM incubated for 24 hrs by neutral red uptake method based UV/visible spectrophotometer analysis. It counts as toxicity. The note with it: nih3t3, 24 h. In short, it runs like this:
as §2

The species entered for data set [26] is Homo sapiens. The data set can be described thus: Antifibrotic activity in TGF-beta1-induced human Lung parenchyma assessed as inhibition of collagen 3 mRNA expression at 4.1 uM incubated upto 7 days by qRT-PCR analysis. The data set is classed as functional. The note with it: time <= 7.0 day. The method in brief: as §1

Converted amounts (≈) assume the structure as drawn. The source made the active and inactive calls. No cut-off for these calls is given here.

The term solubility denotes the dissolved amount per volume that the medium holds. Lower therefore signals little dissolved substance. Turning to `CN1CCC2(CC1)c1ccccc1N(Cc1ccc(C(=O)NO)cc1)C2c1ccccc1F` (racemic), the solubility in data set [1] worked out at 285 µM (≈ 127 µg/mL).

On to `CC1(C)c2ccccc2N(Cc2ccc(C(=O)NO)cc2)C1c1cccnc1` (racemic), for which the Activity is 238.1 bpm with Heart [2]; 235.4 bpm in the data set on Heart [3]; “Toxic” in data set [5]; 71% with NIH3T3 [10]; 53% in the data set with NIH3T3 [15]; “Non-Toxic” in data set [17]. For the same compound, the Activity in the data set with NIH3T3 [25] is given as 98%. In addition, the result in the data set listed under Homo sapiens [4], in the data set filed under Homo sapiens [18], in the data set filed under Homo sapiens [20] and in the data set listed under Homo sapiens [26] was Active. In addition, the Time in the data set on Heart [6] came out at 145.3 ms; in the data set on Heart [7] it was 253.7 ms; in the data set on Heart [8], 255.9 ms; with Heart [9], 44.1 ms; with Heart [11], 78 ms; in the data set on Heart [12], 44.5 ms. For the same compound, the Time in the data set with Heart [13] is 150.8 ms; in the data set with Heart [14] it was 154.6 ms; in the data set on Heart [16], 294.1 ms; with Heart [19], 15.4 ms; in the data set with Heart [21], 155.1 ms; in the data set with Heart [22], 257.7 ms. Also, the Time was found to be 76.4 ms in the data set with Heart [23] and 15.8 ms with Heart [24].
